CAL PDZ FP-1 = inhibitors of human CAL PDZ peptide binding | purified CAL PDZ, TMR-peptide fluorescence polarization, 1 h | 300,000 tested, 0.92% active | Q9HD26 | inhibition, % at 24.9 µM;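 active = mean inhibition of at least 30% with at least half of replicates also reaching 30%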;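 also: 0% = DMSO neutral control and 100% = excess unlabeled competitor peptide PRC23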
LANA-H2B inh = blocks KSHV LANA binding to histone H2A/H2B; Q9QR71; cell-free LANA-H2A/H2B peptide, fluorescence polarization; inhibition, % (no concentration beside the values); 320,000 tested, 0.6% active; AID 2629; in the data active = inhibition mostly above about 10%, no sharp cut-off; inactive = mostly below about 6.7%
CAL PDZ FP-2 = blocks peptide binding to human CAL PDZ domain; inhibition, % at 20 µM; Q9HD26; purified CAL PDZ, TMR-peptide fluorescence polarization, 1 h; 330,000 tested, 0.02% active; AID 504414;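 active = highest replicate inhibition of at least 40%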;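 also: plate controls were DMSO neutral control wells for no effect and unlabeled competitor peptide control wells for full effect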
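material = purified tagged CAL PDZ domain construct (CerCALP) | buffer or medium = sodium phosphate/NaCl buffer pH 7.4 with TCEP, IgG, Thesit | reagent = TMR-labelled reporter peptide T*-PRC34 bound in PDZ groove | incubation = 1 h room-temperature incubation prior to read | measured by = fluorescence polarization (mP) | evaluation = percent inhibition from loss of millipolarization | control set = unlabelled peptide and DMSO controls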
CaV13 FRET inh = Primary screen for inhibitors of IQ motif and Ca2+-dependent inactivation inhibitor domain binding in CACNA1D, Förster resonance energy transfer in living cells, …; 340,000 tested, 0.098% active; inhibition, % at 12.3 µM; HEK cells, CFP/YFP FRET ICDI-IQ, plate reader, 10 min; percent FRET-ratio fall versus neutral wells;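 active = mean replicate inhibition of at least 30% and at least 1% of replicates passing that level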;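 also: 0% = median of the neutral control wells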
LANA DNA inh = blocks KSHV LANA C-terminal domain binding to DNA; MBP-C-LANA/FAM-LBS DNA binding, fluorescence polarization; inhibition, % at 9 µM; 340,000 tested, 0.078% active; AID 504423;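 active = highest replicate inhibition at or above 60% at 9 µM, even if other replicates fall short; inactive = all replicates below 60% inhibition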;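 also: 0% = neutral control wells and 100% = 4 µM acridine orange control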
Keap1-Nrf2 PPI = Keap1-Nrf2 (human) interaction inhibition | Q14145 | AID 504523 | inhibition, % at 9.4 µM | Keap1 Kelch-Nrf2 peptide fluorescence polarization, 1536-well | 340,000 tested, 0.15% active; in the data active = inhibition above about 12%;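 also: human Keap1 Kelch domain with fluorescein labeled Nrf2 9mer peptide probe; 0% = neutral control wells and 100% = peptide positive control; higher means more block of Keap1 binding to Nrf2 peptide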
Target sequence (Q14145 whole entry, looked up, the tested form may be a part): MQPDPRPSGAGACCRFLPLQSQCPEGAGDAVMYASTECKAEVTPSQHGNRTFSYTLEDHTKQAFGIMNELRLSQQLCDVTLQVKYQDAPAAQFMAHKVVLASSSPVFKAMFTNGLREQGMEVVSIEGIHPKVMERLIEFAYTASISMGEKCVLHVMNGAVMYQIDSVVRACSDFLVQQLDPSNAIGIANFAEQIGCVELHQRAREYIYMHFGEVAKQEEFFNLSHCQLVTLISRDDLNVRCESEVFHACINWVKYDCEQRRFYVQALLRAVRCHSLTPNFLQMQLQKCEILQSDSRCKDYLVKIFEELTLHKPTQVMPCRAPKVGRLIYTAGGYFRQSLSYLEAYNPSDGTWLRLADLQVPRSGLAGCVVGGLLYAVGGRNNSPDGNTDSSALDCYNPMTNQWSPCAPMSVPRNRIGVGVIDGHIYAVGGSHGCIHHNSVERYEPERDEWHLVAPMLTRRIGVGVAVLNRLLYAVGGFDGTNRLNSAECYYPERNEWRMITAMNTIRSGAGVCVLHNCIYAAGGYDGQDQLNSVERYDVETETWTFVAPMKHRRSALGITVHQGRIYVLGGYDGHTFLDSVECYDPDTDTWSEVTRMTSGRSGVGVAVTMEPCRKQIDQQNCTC
Numbers without * were called inactive; ? = inconclusive; . = no result shown; + = active, no number. The list is not random: actives were taken first. Their share in the collection is about 1.5%.

SMILES	CAL PDZ FP-1	LANA-H2B inh	CAL PDZ FP-2	CaV13 FRET inh	LANA DNA inh	Keap1-Nrf2 PPI
Cc1ccc(/C=N/NC(=O)C[n+]2ccccc2)s1	2.0	0.3	-0.5	-0.1	3.6	-0.5
CCCN(CC(=O)Nc1ccccc1OC)C(=O)CSC(=S)N1CCCC1	60.2*	2.5	-0.2	-6.3	-1.6	2.1
Cc1cccc(C(=O)NNC(=O)c2ccc(F)cc2)c1	-3.4	-2.1	-1.9	-1.4	-0.8	-2.2
O=C(Nc1ccc(F)c(Cl)c1)c1ccc2sc([C@H]3C[C@H](O)[C@@H](CO)O3)nc2c1	.	.	.	-4.7	.	.
O=C1CC(c2ccccc2)CC(O)=C1C=Nc1ccc(Cl)cc1 (centres undefined)	3.0	-3.3	-0.2	3.1	0.1	3.0
CCCc1c(C(=O)OCC)[nH]c2c1C(=O)CCC2	0.9	36.1*	0.1	-4.0	0.7	-3.1
C/C(=N\NC(=O)c1ccc2c(c1)OCO2)c1ccco1	49.6*	.	-0.6	5.0	-1.3	0.2
CCOC(=O)C1=C(C)NC(=O)NC1c1ccc(Br)o1 (centres undefined)	-0.2	0.8	1.1	-5.2	0.6	-3.9
CCOC(=O)/C(C#N)=C/c1ccc(OCC(=O)Nc2ccc(C)c(C)c2)c(OC)c1	-2.4	-3.3	-1.6	-3.5	0.0	-1.0
C[C@@H]1CNC(=O)c2c(C(=O)N3CCN(c4ccccc4)CC3)ncn21	.	.	.	-3.6	.	.
CCCCCCC1CC(=CN(C)C)C(=O)O1 (centres undefined)	.	.	.	-5.6	.	.
CC[C@@H]1C/C=C\Cc2ccccc2[C@@H](C(=O)C[C@H](O)CC(C)=O)OC1=O	-7.1	+	0.4	-6.6	-2.0	-2.1
Cc1cc(NC(=O)CSc2n[nH]c(N)n2)no1	-1.1	+	-1.6	-2.9	-0.1	-3.5
COC(=O)[C@]1(Cc2ccccc2)NC=C(C(=O)c2ccccc2)[C@@H]1c1cccs1	.	.	.	-4.1	.	.
O=C(NCCNc1ccc(Cl)cc1[N+](=O)[O-])c1cccnc1	-1.3	11.9*	-2.0	2.9	-0.4	-1.2
CCNC(=O)C1(C)CCCN1Cc1ccccc1Cl (centres undefined)	.	.	.	-7.3	.	.
Cc1[nH]c(=S)[nH]c(=O)c1CCCO	-2.9	17.7*	-1.7	-3.7	-0.5	-2.4
CC(=O)NC1C(OCc2ccccc2)OC(CO)C(OC(C)=O)C1OC(C)=O (centres undefined)	45.9*	4.4	0.7	-3.6	0.7	-3.0
O=S1(=O)N[C@H](Cc2ccccc2)COc2cc(N3CCCCC3)ccc21	.	.	.	-3.0	.	.
COc1ccc(/C=C/C(=O)N(C)CC(=O)Nc2cccc(F)c2)cc1S(=O)(=O)N1CCCCC1	-5.4	.	-3.2	-5.6	1.2	-4.7
O=C1c2ccccc2C2Cc3nnccc3CN12 (centres undefined)	.	.	.	-4.2	.	.
Cc1cc(C)c2c(=O)n3c(nc2c1)C(Cc1ccc(O)cc1)NC(=O)c1cc2ccccc2cc1-3 (centres undefined)	.	.	.	-5.2	.	.
CCCC#C/C(CCC)=C1\c2ccccc2C(=O)N1c1ccccc1	.	.	.	-5.6	.	.
Cc1ccc(S(=O)(=O)c2nnn3c2nc(NCCCN2CCCC2=O)c2ccccc23)cc1C	-1.3	4.8	-4.8	-16.0	-0.2	1.8
COC(=O)c1ccccc1NC1CC(=O)N(c2c(C)cccc2C)C1=O (centres undefined)	.	95.6*	-1.3	-7.5	-1.2	-1.4
SMILES	CAL PDZ FP-1	LANA-H2B inh	CAL PDZ FP-2	CaV13 FRET inh	LANA DNA inh	Keap1-Nrf2 PPI
CCOC(=O)C1CCN(C(=O)c2ccc(N3CCOCC3)c([N+](=O)[O-])c2)CC1	.	20.8*	-0.1	-5.4	-0.2	?
Cc1c(O)ccc(/C=N/Nc2ncccc2[N+](=O)[O-])c1O	-7.7	-0.1	0.5	-3.8	0.7	-2.8
O=C(c1ccc(F)cc1)C1CCN(CCCn2c(=O)[nH]c3ccccc32)CC1	.	.	.	-14.1	.	.
O=C(N[C@H](C(=O)N1CCC[C@H]1C(=O)NCc1ccccc1)c1ccccc1)C1CCCC1	.	.	.	-4.1	.	.
CC(=O)NS(=O)(=O)c1ccc(NC(=S)NC(=O)C(C)C)cc1	.	.	-1.3	-4.8	2.1	-3.4
O=C(Nc1cccnc1)c1cc(-c2cccs2)on1	-7.1	91.8*	-1.7	-4.2	0.8	-3.8
O=C1CCCC2=C1[C@@]1(O[C@H]3C=CC=CN23)C(=O)N(c2ccccc2)c2ccccc21	.	.	.	-3.9	.	.
CCCN(CC(=O)Nc1ccccc1OC)C(=O)c1cc(-c2ccccc2)nn1-c1ccccc1	-0.9	48.7*	-1.6	-1.9	0.9	-2.9
O=C(O)Cc1c[nH]c2cccc(O)c12	6.6	3.9	-3.5	.	101.8*	-7.0
CCCC[C@@H]1Cc2[nH][nH]c(=O)c2[C@H](c2ccc3ccccc3c2)O1	.	.	.	-5.8	.	.
COC(=O)Cc1nnn2c1[C@H](C)[C@@H](OC)c1cccc(Cl)c1-2	.	.	.	-4.1	.	.
Cc1cc(Br)ccc1NC(=O)CN1CCN(c2ccccn2)CC1	74.7*	-4.8	.	-18.8	-0.6	0.7
CN1C(=O)/C(=C\c2ccc(OC(=O)c3ccco3)cc2)SC1=S	56.8*	7.2	-0.8	-3.2	-0.8	-4.5
O=C(CNC(=O)c1ccccc1F)NCCN1C(=O)S/C(=C\c2ccc3c(c2)OCO3)C1=O	.	28.0*	-1.4	-3.2	-1.4	-0.6
C[C@H]1CN([C@@H](C)CO)C(=O)c2cccc(NC(=O)Nc3ccc(C(F)(F)F)cc3)c2O[C@@H]1CN(C)S(=O)(=O)c1ccc(Cl)cc1	-3.1	14.8*	-0.7	-9.3	0.6	-6.7
CCN(CC(=O)Nc1c(F)cccc1F)C(=O)CCCc1nc2ccccc2c(=O)[nH]1	-1.2	9.7*	-0.2	-6.4	-0.7	-5.3
CCCCOC(=O)COc1ccc(Cl)cc1Cl	-2.5	13.9*	-2.6	.	1.3	-4.3
CC(C)[C@@H]1CC[C@@H](C)C[C@H]1OC[B-](F)(F)F	.	.	.	-4.9	.	.
O=C(CNS(=O)(=O)c1cccc(Br)c1)NCCCc1ccccc1	44.3*	-2.6	-0.9	-2.4	-0.8	-4.3
C[C@H]1CN([C@@H](C)CO)C(=O)CCCn2nncc2CO[C@@H]1CN(C)CC1CC1	.	.	.	-5.7	.	.
CCN(CC(=O)Nc1c(F)cccc1F)C(=O)CCc1nc2ccccc2c(=O)[nH]1	-0.1	-2.2	-1.6	-2.9	0.1	0.6
O=c1c(O)cccc2cc(O)c(O)c(O)c12	8.1	0.8	1.0	-1.8	81.9*	-5.3

Source: PubChem
